Measurements: ChEMBL document CHEMBL1132709, “Novel cyclopropapyrroloindole derivative (AT-3510) bearing methoxycarbonyl and trifluoromethyl groups” (J Med Chem, 1999)
≈ marks a conversion by molar mass, not a printed value.

Key:
Mus musculus [1] = assay: In vivo antitumor activity (0.25 mg/Kg) is the measure of tumor growth inhibition of colon 26 murine […] cells.; assay type: functional
Summary of the method: (§1)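 Colon 26 cells (10^6/mouse) inoculated sc into male CDF1 mice on day 0; drug given iv on day 7. Read-out is percentage tumor growth inhibition versus the untreated group.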

HeLa = assay: Concentration required to inhibit the growth of HeLaS3 human uterine cervix carcinoma cells by 50%; assay type: functional, cell-based
Mus musculus [2] = assay: In vivo antitumor activity (0.5 mg/Kg) is the measure of tumor growth inhibition of colon 26 murine […] cells.; assay type: functional; summary of the method: as §1
P338 = assay: In vitro concentration required to inhibit the growth of […] murine leukemia cells by 50%; assay type: functional, cell-based; conditions: Mus musculus
Mus musculus [3] = assay: In vivo antitumor activity (0.125 mg/Kg) is the measure of tumor growth inhibition of colon 26 murine […] cells.; assay type: functional; summary of the method: as §1
Mus musculus [4] = assay: In vivo antitumor activity (0.125 mg/Kg) is the measure of increase in life span of mice bearing P388 murine leukemia cells; assay type: functional
Mus musculus [5] = assay: In vivo antitumor activity (0.125 mg/Kg) is the measure of tumor growth inhibition in mice bearing S180 murine sarcoma cells; assay type: functional, CCRF S-180
Mus musculus [6] = assay: In vivo antitumor activity (0.25 mg/Kg) is the measure of increase in life span of mice bearing P388 murine leukemia cells; 2/2 cured mice (>60-day survivors); assay type: functional, organism-based
Mus musculus [7] = assay: In vivo antitumor activity (0.584 mg/kg) is the measure of tumor growth inhibition of human tumor xenograft WiDr (colon) implanted sc in mice.; assay type: functional
Summary of the method: (§2)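 Tumor fragments (2–3 mm3) implanted sc into female BALB/cA Jcl-nu mice on day 0. A single iv dose was given once tumor volume reached about 100 mm3. Read-out is percentage of maximum tumor growth inhibition versus the untreated group.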

Mus musculus [8] = assay: In vivo antitumor activity (0.584 mg/kg) is the measure of tumor growth inhibition of human tumor xenograft HCT116 (colon) implanted sc in mice.; assay type: functional; summary of the method: as §2
Mus musculus [9] = assay: In vivo antitumor activity (0.584 mg/kg) is the measure of tumor growth inhibition of human tumor xenograft NUGC-3 (stomach) implanted sc in mice.; assay type: functional; summary of the method: as §2
Mus musculus [10] = assay: In vivo antitumor activity (0.584 mg/kg) is the measure of tumor growth inhibition of human tumor xenograft DLD-1 (colon) implanted sc in mice.; assay type: functional; summary of the method: as §2
Mus musculus [11] = assay: In vivo antitumor activity (9.81 mg/kg) is the measure of tumor growth inhibition of human tumor xenograft DLD-1 (colon) implanted sc in mice.; assay type: functional, organism-based; summary of the method: as §2
Mus musculus [12] = assay: In vivo antitumor activity (9.81 mg/kg) is the measure of tumor growth inhibition of human tumor xenograft HCT116 (colon) implanted sc in mice.; assay type: functional, organism-based; summary of the method: as §2
Mus musculus [13] = assay: In vivo antitumor activity (9.81 mg/kg) is the measure of tumor growth inhibition of human tumor xenograft NUGC-3 (stomach) implanted sc in mice.; assay type: functional, organism-based; summary of the method: as §2
Mus musculus [14] = assay: In vivo antitumor activity (9.81 mg/kg) is the measure of tumor growth inhibition of human tumor xenograft WiDr (colon) implanted sc in mice.; assay type: functional, organism-based; summary of the method: as §2

`COC(=O)c1c(C(F)(F)F)[nH]c2c(O)cc3c(c12)[C@H](CCl)CN3C(=O)c1cc2cc(NC(=O)c3cc4cccc(OC)c4cn3)ccc2[nH]1` (racemic) showed a TGI (Mus musculus [1]) of 90% and an IC50 (HeLa) of 0.51 ng/mL (≈ 0.737 nM).

For `COC(=O)c1c(C(F)(F)F)[nH]c2c(O)cc3c(c12)[C@H](CCl)CN3C(=O)c1cc2cc(NC(=O)c3cnc4ccccc4c3)ccc2[nH]1` (racemic), the TGI (Mus musculus [2]) was 84% and the IC50 (HeLa) was 1.5 ng/mL (≈ 2.27 nM).

For `COC(=O)c1c(C(F)(F)F)[nH]c2c(O)cc3c(c12)[C@H](CCl)CN3C(=O)c1cc2cc(NC(=O)c3cc4ccc(OC)cc4o3)ccc2[nH]1` (racemic), the TGI (Mus musculus [2]) was 94% and the IC50 (HeLa) was 0.12 ng/mL (≈ 0.176 nM).

Compound `COC(=O)c1[nH]c2c(c1C(=O)OC)[C@@]13C[C@@H]1CN(C(=O)c1cc4cc(NC(=O)c5cc6ccccc6o5)ccc4[nH]1)C3=CC2=O` (racemic) has an IC50 (P338) of 0.66 ng/mL (≈ 1.09 nM).

With `COC(=O)c1c(C(F)(F)F)[nH]c2c1[C@@]13C[C@@H]1CN(C(=O)c1cc4cc(OC)c(OC)c(OC)c4[nH]1)C3=CC2=O` (racemic) the IC50 (P338) was 0.24 ng/mL (≈ 0.44 nM).

Work on `COC(=O)c1c(C(F)(F)F)[nH]c2c(O)cc3c(c12)[C@H](CCl)CN3C(=O)c1cc2cc(OC)c(OC)c(OC)c2o1` (racemic) yielded a TGI (Mus musculus [2]) of 75% and an IC50 (HeLa) of 0.12 ng/mL (≈ 0.206 nM).

In the case of `COC(=O)c1c(C(F)(F)F)[nH]c2c(O)cc3c(c12)[C@H](CCl)CN3C(=O)c1cc2c(OC)c(OC)c(OC)cc2[nH]1` (racemic), the IC50 (HeLa) is reported as 32 ng/mL (≈ 55 nM).

In the case of `COC(=O)c1c(C(F)(F)F)[nH]c2c(O)cc3c(c12)[C@H](CCl)CN3C(=O)c1cc2cc(NC(=O)c3cc4cc(OC)ccc4o3)ccc2[nH]1` (racemic), the TGI (Mus musculus [2]) is reported as 94% and the IC50 (HeLa) is reported as 0.064 ng/mL (≈ 0.094 nM).

Compound `COC(=O)c1c(C(F)(F)F)[nH]c2c(O)cc3c(c12)[C@H](CCl)CN3C(=O)c1cc2cc(NC(=O)c3cc4ccccc4o3)ccc2[nH]1` (racemic) has a TGI (Mus musculus [2]) of 85% and an IC50 (HeLa) of 0.53 ng/mL (≈ 0.814 nM).

`COC(=O)c1c(C)[nH]c2c1[C@@]13C[C@@H]1CN(C(=O)c1cc4cc(OC)c(OC)c(OC)c4[nH]1)C3=CC2=O` (racemic) was tested, and the IC50 (P338) was 0.34 ng/mL (≈ 0.692 nM).

For `COC(=O)c1c(C(F)(F)F)[nH]c2c(O)cc3c(c12)[C@H](CCl)CN3C(=O)c1cc2cc(NC(=O)c3cc4cc(OC)ccc4cn3)ccc2[nH]1` (racemic), the TGI (Mus musculus [1]) was 90% and the IC50 (HeLa) was 0.18 ng/mL (≈ 0.26 nM).

Work on `COC(=O)c1c(C(F)(F)F)[nH]c2c1[C@@]13C[C@@H]1CN(C(=O)c1cc4cc(OC)ccc4[nH]1)C3=CC2=O` (racemic) yielded an IC50 (P338) of 0.23 ng/mL (≈ 0.474 nM).

In the case of `COC(=O)c1c(C(F)(F)F)[nH]c2c(O)cc3c(c12)[C@H](CCl)CN3C(=O)c1cc2cc(NC(=O)c3cc4c(OC)cccc4cn3)ccc2[nH]1` (racemic), the TGI (Mus musculus [3]) is reported as 67% and the IC50 (HeLa) is reported as 0.2 ng/mL (≈ 0.289 nM).

`Cc1c[nH]c2c1[C@@]13C[C@@H]1CN(C(=O)c1cc4cc(NC(=O)c5cc6ccccc6[nH]5)ccc4[nH]1)C3=CC2=O` (racemic) was tested, and the ILS (Mus musculus [4]) was 210%, the TGI (Mus musculus [5]) was 86% and the IC50 (P338) was 0.028 ng/mL (≈ 0.0558 nM).

`COC(=O)c1[nH]c2c(c1C(=O)OC)[C@@]13C[C@@H]1CN(C(=O)c1cc4cc(NC(=O)c5cc6ccccc6[nH]5)ccc4[nH]1)C3=CC2=O` (racemic) gave an IC50 (P338) of 0.31 ng/mL (≈ 0.514 nM).

In the case of `COC(=O)c1c(C(F)(F)F)[nH]c2c1[C@@]13C[C@@H]1CN(C(=O)c1cc4cc(NC(=O)c5cc6ccccc6o5)ccc4[nH]1)C3=CC2=O` (racemic), the ILS (Mus musculus [6]) is reported as 2/2 cured mice (>60-day survivors).

For `CCN(CC)c1ccc2cc(C(=O)Nc3ccc4[nH]c(C(=O)N5C[C@@H](CCl)c6c5cc(OC(=O)Nc5ccccc5)c5[nH]cc(C)c65)cc4c3)oc2c1` [CARZELESIN], the TGI (Mus musculus [7]) was 56%, the TGI (Mus musculus [8]) was 82% and the TGI (Mus musculus [9]) was 98%. It also gave a TGI (Mus musculus [10]) of 79%.

With CISPLATIN the TGI (Mus musculus [11]) was 25%, the TGI (Mus musculus [12]) was 34% and the TGI (Mus musculus [13]) was 87%. It also gave a TGI (Mus musculus [14]) of 44%.
